Compound activity from PubChem BioAssay.
T cruzi growth – inhibitors of T. cruzi proliferation; AID 624255; T. cruzi beta-gal in NIH3T3, GalScreen luminescence, 90 h; inhibition, % at 8.34 µM; 77,000 tested, 5.9% active;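 active = mean inhibition above about 93%, with at least 55% of replicates each passing it, limit read from the data, passing the limit was not always enough; inconclusive = only one of those two conditions holds; inactive = neither condition holds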
Pf Dd2 growth – inhibitors of Plasmodium falciparum Dd2 growth | activity change, % at 10 µM | 94,000 tested, 2.3% active | P. falciparum Dd2 growth, SYBR Green, 72 h; hits give low values; in the data active = activity change below about -80%; inconclusive = no clear call, values can overlap the other calls
IDH1 R132H inh – IDH1 R132H (human) inhibition; AID 624101; O75874; inhibition, % at 10 µM; 70,000 tested, 0.18% active; IDH1 R132H reductase, diaphorase/resazurin fluorescence, 60 min; in the data active = inhibition above about 34%; inconclusive = no clear call, values can overlap the other calls; inactive = below about 11%;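 note: 0% = DMSO and 100% = no enzyme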
Target sequence (O75874 whole entry R132H): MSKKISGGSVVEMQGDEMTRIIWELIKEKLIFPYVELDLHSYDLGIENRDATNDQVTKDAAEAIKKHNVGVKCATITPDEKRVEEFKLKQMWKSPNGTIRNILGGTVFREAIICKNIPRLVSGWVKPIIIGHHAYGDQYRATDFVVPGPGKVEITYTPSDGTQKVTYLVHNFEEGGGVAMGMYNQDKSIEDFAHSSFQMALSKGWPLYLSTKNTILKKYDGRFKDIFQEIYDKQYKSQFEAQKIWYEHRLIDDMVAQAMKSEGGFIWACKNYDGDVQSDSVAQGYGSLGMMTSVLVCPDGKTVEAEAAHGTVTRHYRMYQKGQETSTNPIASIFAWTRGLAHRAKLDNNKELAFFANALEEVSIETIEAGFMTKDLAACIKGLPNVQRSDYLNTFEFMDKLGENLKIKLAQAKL
KDM4C inh – blocks human GASC-1 (KDM4C) demethylase activity. Q9H3R0. GST-KDM4C 2-372, H3K9me3 peptide, LANCE TR-FRET. inhibition, % at 12.5 µM. 96,000 tested, 0.15% active. AID 720574;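 active = mean replicate inhibition above about 25%, with at least 55% of replicates also reaching it, limit read from the data, passing the limit was not always enough; inconclusive = only one of those two conditions met; inactive = neither condition met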
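Material: GST-tagged GASC-1 (JMJD2C) catalytic fragment, aa 2-372. Input: enzyme final amount 10 nM. Medium: HEPES buffer, pH 7.5, plus ascorbate. Reagent: H3K9me3 peptide substrate, Fe(II), 2-oxoglutarate. Doses: single dose. Times: reaction 30 min RT, detection step 1 h RT. Measured by: LANCE TR-FRET. Evaluation: Fall in 671/618 emission ratio as inhibition.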
* hit, by the source's call; ? = inconclusive; · = no result shown; ! = a repeat was not active. Most compounds without a hit are left out; they make up all but 5.9% or so of the library.

SMILES	T cruzi growth	Pf Dd2 growth	IDH1 R132H inh	KDM4C inh
CCOC(=O)c1c(NC(=O)CSc2nc3ccccc3c(=O)[nH]2)sc2c1CCCC2	·	·	0	·
C[C@@H]1CN([C@H](C)CO)C(=O)c2ccccc2-c2ccccc2CO[C@@H]1CN(C)Cc1ccc(-c2ccccc2)cc1	·	-83*	·	1
C[C@H](CO)N1C[C@H](C)[C@@H](CN(C)CC2CCCCC2)Oc2ccc(NC(=O)Nc3ccc(F)cc3)cc2CC1=O	50	-90*	0	0
C[C@@H](NC(=O)C[C@H]1C[C@@H]2c3cc(NS(=O)(=O)c4ccc(F)cc4)ccc3O[C@@H]2[C@H](CO)O1)c1ccccc1	64	-99*	0	-1
O=C(CSc1nc2ccccc2c(=O)n1CC1CCCO1)c1ccc(Br)cc1 (stereo not given)	·	·	0	·
O=S(=O)(c1ccc(Cl)cc1)N1CCN(C(=S)NCc2ccco2)CC1	·	·	4	·
COc1cccc(NC(=O)N(C)C[C@H]2Oc3cc(C#Cc4ccc(F)cc4)ccc3S(=O)(=O)N([C@H](C)CO)C[C@H]2C)c1	81	-71	-2	-3
O=C(C[C@H]1C=C[C@H](NC(=O)Cc2ccccn2)[C@H](CO)O1)NCCc1ccccc1	·	-92*	·	0
C[C@@H]1O[C@@H](O[C@H]2[C@@H](O)[C@@H](C)O[C@@H](O[C@H]3[C@H](O)[C@@H](O)[C@H](O[C@H]4CC[C@@]5(C)C(CC[C@]6(C)C5C=CC5=C7CC(C)(C)CC[C@]7(CO)CC[C@]56C)[C@]4(C)CO)O[C@@H]3CO)[C@@H]2O[C@@H]2O[C@H](CO)[C@@H](O)[C@H](O)[C@H]2O)[C@H](O)[C@H](O)[C@H]1O (stereo not given in full)	·	·	0	·
CN(CC(=O)Nc1ccccc1Br)S(=O)(=O)c1ccc2ccccc2c1	·	·	0	·
N#CC(C(=O)NCc1ccco1)c1ccccc1 (stereo not given)	·	·	0	·
COc1cccc(CN2CC3(CCN(CC4CC4)CC3)c3c([nH]c4cc(OC)ccc34)[C@H]2CO)c1	·	-92*	·	2
COc1ccc(S(=O)(=O)N(C)CC(=O)NC2CCCC2)cc1	·	·	0	·
C[C@@H]1CN([C@H](C)CO)C(=O)c2cc(NC(=O)c3ccncc3)ccc2O[C@@H](C)CCCCO[C@H]1CN(C)Cc1ccc(Cl)c(Cl)c1	·	-86*	3	-1
CNC(=O)CN(c1cc(Cl)c(Cl)cc1Cl)S(C)(=O)=O	·	·	0	·
C[C@@H]1CN([C@@H](C)CO)C(=O)c2c(c3ccccc3n2C)-c2ccccc2CO[C@H]1CN(C)Cc1ccc(Oc2ccccc2)cc1	·	-78	·	-7
Cc1cc(C)n(-c2nc3cc(Cl)c(Cl)cc3n3c(C)nnc23)n1	·	·	0	·
O=S(=O)(NC1CCN(Cc2ccc(OCCO)cc2)CC1)c1cc(Cl)ccc1Cl	·	·	37*	·
C[C@H]1CN([C@@H](C)CO)C(=O)c2c(c3ccccc3n2C)-c2ccccc2CO[C@@H]1CN(C)S(=O)(=O)c1ccc(F)cc1	83	-91*	·	-3
C[C@H](CO)N1C[C@H](C)[C@@H](CN(C)Cc2ccc(-c3ccccc3)cc2)Oc2ccc(NC(=O)Nc3ccc(C(F)(F)F)cc3)cc2C1=O	?	-85*	·	-1
C[C@H]1CN([C@@H](C)CO)C(=O)c2c(c3ccccc3n2C)-c2ccccc2CO[C@@H]1CN(C)C(=O)Nc1cccc(C(F)(F)F)c1	·	-94*	·	-4
COc1ccc(NC(=O)Nc2ccc3c(c2)C(=O)N([C@H](C)CO)C[C@H](C)[C@@H](CN(C)S(=O)(=O)c2ccc(C)cc2)OCCCC[C@H](C)O3)cc1	61	-54	16	4
CNC[C@H]1Oc2cc(C#Cc3ccc(F)cc3)ccc2S(=O)(=O)N([C@H](C)CO)C[C@@H]1C	·	-64	1	-5
C[C@@H]1CCCCO[C@@H](CN(C)S(=O)(=O)c2ccc(Cl)cc2)[C@@H](C)CN([C@H](C)CO)C(=O)c2cc(NC(=O)Cc3ccccc3)ccc2O1	45	-83*	1	10
N#Cc1cccc(-c2ccc(C3[C@H]4CNC[C@@H]3N4S(=O)(=O)c3ccc(F)cc3)cc2)c1 (stereo not given in full)	·	-12	·	35*!
SMILES	T cruzi growth	Pf Dd2 growth	IDH1 R132H inh	KDM4C inh
CC(C)CC#Cc1cnc2c(c1)C(=O)N([C@H](C)CO)C[C@@H](C)[C@@H](CN(C)Cc1ccccc1F)O2	58	-10	-1	-3
COc1cccc(CN2CCCCN3[C@H](C2)[C@@H](c2ccc(-c4cccnc4)cc2)[C@@H]3CO)c1	73	-62	·	0
C[C@H]1CN([C@@H](C)CO)C(=O)c2cccc(NC(=O)C3CC3)c2O[C@@H]1CN(C)Cc1ccc(-c2ccccc2)cc1	73	-60	·	-1
Cn1c(=O)c2c(ncn2CC(=O)Nc2ccc(Br)cc2F)n(C)c1=O	·	·	2	·
C[C@@H]1CN([C@H](C)CO)C(=O)c2cccc(NC(=O)C3CCOCC3)c2O[C@H]1CN(C)Cc1ccc(-c2ccccc2)cc1	71	-84*	-2	-1
CN(C)C(=O)C[C@H]1C[C@@H]2c3cc(NS(=O)(=O)c4ccc(F)cc4)ccc3O[C@@H]2[C@H](CO)O1	35	26	0	2
CCCC(=O)N1CCC2(CC1)CN(Cc1ccc(Cl)cc1)[C@H](CO)c1[nH]c3cc(OC)ccc3c12	·	-85*	·	-1
COc1ccc(S(=O)(=O)N(C)C[C@H]2Oc3ccc(NC(=O)Cn4cnnn4)cc3C(=O)N([C@H](C)CO)C[C@@H]2C)cc1	-80	1	-5	-1
CCCC(O)c1c(O)cccc1C1(O)CC(=O)C/C1=C\C(O)CC(=O)O (stereo not given)	·	·	1	·
CC(C)NS(=O)(=O)c1ccc(OCC(N)=O)cc1	·	·	0	·
CCOC(=O)CSc1nc2ccc(I)cc2c(=O)n1-c1ccccc1OC	·	·	0	·
C[C@H](CO)N1C[C@H](C)[C@H](CN(C)C(=O)Nc2cccc3ccccc23)Oc2ccc(NC(=O)Cc3cn(C)c4ccccc34)cc2CC1=O	43	-85*	-24	-1
C[C@@H]1CN([C@@H](C)CO)C(=O)c2cc(NC(=O)Nc3ccc(F)cc3)ccc2O[C@@H]1CN(C)Cc1ccc(C(=O)Nc2ccccc2N)cc1	·	-84*	0	0
CCC(=O)N1CC2(C1)CN(Cc1cccc(Cl)c1)[C@H](CO)c1[nH]c3cc(OC)ccc3c12	·	-89*	·	·
O=C(CSc1ncccc1C(=O)O)c1cccc([N+](=O)[O-])c1	·	·	0	·
C=C(Oc1cccc(C(=O)O)c1)C(=O)O	·	·	2	·
O=C(CC1NCCNC1=O)Nc1ccc(Cl)cc1 (stereo not given)	·	·	1	·
C[C@@H]1CN([C@@H](C)CO)C(=O)c2cc(NC(=O)C3CCCCC3)ccc2O[C@@H](C)CCCCO[C@@H]1CN(C)C(=O)Nc1ccc2c(c1)OCO2	44	-83*	·	-1
Cc1ccccc1S(=O)(=O)N1[C@H](C#N)[C@H](c2ccc(C#CC3CCCC3)cc2)[C@@H]1CO	·	-90*	·	0
